Experimental data taken from ChEMBL document CHEMBL1255300, “Pharmacodynamics of the antibacterial effect and emergence of resistance to tomopenem, formerly RO4908463/CS-023, in an in vitro pharmacokinetic model of Staphylococcus aureus infection” (Antimicrob Agents Chemother, 2008).
Converted amounts (≈) assume the structure as drawn. The source made the active and inactive calls. The calls are words filed in the database; no cut-off is given here.

How the values were obtained:
[1] = tested on: Staphylococcus aureus; assay: Antibacterial activity against methicillin-resistant Staphylococcus aureus 33820 infected in in vitro pharmacokinetic model assessed as reduction in viable count at 1500 mg, iv every 8 hrs measured after 12 hrs using 10^6 CFU/ml inoculum; type: functional
In short: (§1)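 Single-compartment dilutional in vitro PK model, 37°C, stirred, in 10% Mueller-Hinton broth. […] Inoculum 10^6 CFU/ml from a 24-h plate culture was added 45 min before dosing. Viable counts by spiral plating on nutrient agar with β-lactamase neutralization. Log change was taken from time 0; detection limit 10^2 CFU/ml; at least triplicate.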

[2] = tested on: Staphylococcus aureus; assay: T>MIC for 2-log drop in count in methicillin-resistant Staphylococcus aureus 33815 in in vitro pharmacokinetic model after 24 hrs using 10^6 CFU/ml inoculum; type: functional
[3] = tested on: Staphylococcus aureus; assay: Antibacterial activity against methicillin-resistant Staphylococcus aureus 33827 infected in in vitro pharmacokinetic model assessed as reduction in viable count at 1500 mg, iv every 8 hrs measured after 48 hrs using 10^6 CFU/ml inoculum; type: functional
In short: (§2)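 Single-compartment dilutional in vitro PK model, 10% Mueller-Hinton broth, 37°C, stirred, dilution 132 ml/h. […] Inoculum 10^6 CFU/ml (added 45 min pre-dose) or 10^8 CFU/ml (run overnight). Viable counts by spiral plating, beta-lactamase neutralization, detection limit 10^2 CFU/ml. At least triplicate.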

[4] = tested on: Staphylococcus aureus; assay: Antibacterial activity against methicillin-resistant Staphylococcus aureus 33820 assessed as viable count at 2 times of MIC after 24 hrs using 10^6 CFU/ml inoculum; type: functional, organism-based
[5] = tested on: Staphylococcus aureus; assay: Antibacterial activity against methicillin-resistant Staphylococcus aureus 33922 infected in in vitro pharmacokinetic model assessed as reduction in viable count at 1500 mg, iv every 8 hrs measured after 36 hrs using 10^8 CFU/ml inoculum; type: functional
[6] = tested on: Staphylococcus aureus; assay: Antibacterial activity against methicillin-resistant Staphylococcus aureus 33921 by 10% MH broth method; type: functional
In short: (§3)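 MIC by CLSI broth dilution, or by broth dilution in 10% Mueller-Hinton broth at nondoubling dilutions.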

[7] = tested on: Staphylococcus aureus; assay: AUBKC (0 to 48 hrs) in methicillin-resistant Staphylococcus aureus 33815 infected in in vitro pharmacokinetic model at 1500 mg, iv every 8 hrs using 10^6 CFU/ml inoculum; type: functional
In short: (§4)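 Single-compartment dilutional in vitro PK model at 37°C in 10% Mueller-Hinton broth, stirred, flow 132 ml/h. […] Inoculum 10^6 CFU/ml added 45 min before dosing, or 10^8 CFU/ml run overnight. Viable counts with β-lactamase neutralisation. AUBKC by log-linear trapezoidal rule, at least triplicate.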

[8] = tested on: Staphylococcus aureus; assay: T>MIC in methicillin-resistant Staphylococcus aureus 33815 infected in vitro pharmacokinetic model at 1500 mg, iv every 8 hrs; type: functional
[9] = tested on: Staphylococcus aureus; assay: AUBKC (0 to 48 hrs) in methicillin-sensitive Staphylococcus aureus 5956 infected in in vitro pharmacokinetic model at 750 mg, iv every 8 hrs using 10^6 CFU/ml inoculum; type: functional
[10] = tested on: Staphylococcus aureus; assay: Antibacterial activity against methicillin-resistant Staphylococcus aureus 33820 in in vitro pharmacokinetic model assessed as viable count at 2 times of MIC; type: functional
In short: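 Population analysis before drug exposure (time 0). Model samples were plated on nutrient agar without drug and with tomopenem at 2×, 4× and 6× MIC (10% MHB MIC), and growth was recorded as log CFU/ml. Detection limit 2 log10.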

[11] = tested on: Staphylococcus aureus; assay: T>MIC in methicillin-resistant Staphylococcus aureus 33820 infected in vitro pharmacokinetic model at 1500 mg, iv every 8 hrs; type: functional
[12] = tested on: Staphylococcus aureus; assay: AUBKC (0 to 24 hrs) in methicillin-resistant Staphylococcus aureus 33820 infected in in vitro pharmacokinetic model at 1500 mg, iv every 8 hrs using 10^6 CFU/ml inoculum; type: functional; in short: as §4
[13] = tested on: Staphylococcus aureus; assay: Antibacterial activity against methicillin-resistant Staphylococcus aureus 33921 by broth dilution method; type: functional; in short: as §3
[14] = tested on: Staphylococcus aureus; assay: T>MIC for 3-log drop in count in methicillin-resistant Staphylococcus aureus 33829 in in vitro pharmacokinetic model after 24 hrs using 10^6 CFU/ml inoculum; type: functional
[15] = tested on: Staphylococcus aureus; assay: Antibacterial activity against methicillin-resistant Staphylococcus aureus 33815 infected in in vitro pharmacokinetic model assessed as time required to 99% killing at 1500 mg, iv every 8 hrs using 10^8 CFU/ml inoculum; type: functional
In short: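 T99 and T99.9 were taken as the times for the count to fall 99% or 99.9% from time 0, using serial viable counts over 48 h. Inoculum was 10^8 CFU/ml, grown overnight in the model before dosing.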

[16] = tested on: Staphylococcus aureus; assay: Antibacterial activity against methicillin-resistant Staphylococcus aureus 33922 infected in in vitro pharmacokinetic model assessed as time required to 99.9% killing at 1500 mg, iv every 8 hrs using 10^8 CFU/ml inoculum; type: functional
[17] = tested on: Staphylococcus aureus; assay: Antibacterial activity against methicillin-resistant Staphylococcus aureus 33820 infected in in vitro pharmacokinetic model assessed as reduction in viable count at 1500 mg, iv every 8 hrs measured after 24 hrs using 10^6 CFU/ml inoculum; type: functional; in short: as §1
[18] = tested on: Staphylococcus aureus; assay: Antibacterial activity against methicillin-resistant Staphylococcus aureus 33827 infected in in vitro pharmacokinetic model assessed as reduction in viable count at 1500 mg, iv every 8 hrs measured after 24 hrs using 10^6 CFU/ml inoculum; type: functional; in short: as §2
[19] = tested on: Staphylococcus aureus; assay: Antibacterial activity against methicillin-resistant Staphylococcus aureus 33922 infected in in vitro pharmacokinetic model assessed as reduction in viable count at 1500 mg, iv every 8 hrs measured after 36 hrs using 10^6 CFU/ml inoculum; type: functional
[20] = tested on: Staphylococcus aureus; assay: Antibacterial activity against methicillin-resistant Staphylococcus aureus 33922 infected in in vitro pharmacokinetic model assessed as time required to 99.9% killing at 750 mg, iv every 8 hrs using 10^8 CFU/ml inoculum; type: functional
[21] = tested on: Staphylococcus aureus; assay: Antibacterial activity against methicillin-resistant Staphylococcus aureus 33815 in in vitro pharmacokinetic model assessed as viable count at 6 times of MIC; type: functional
In short: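 Preexposure population analysis profile: model sample at time zero plated on nutrient agar with tomopenem at multiples of the MIC. Growth counted as log CFU/ml, detection limit 2 log10.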

[22] = tested on: Staphylococcus aureus; assay: Antibacterial activity against methicillin-resistant Staphylococcus aureus 33922 infected in in vitro pharmacokinetic model assessed as reduction in viable count at 1500 mg, iv every 8 hrs measured after 24 hrs using 10^6 CFU/ml inoculum; type: functional
[23] = tested on: Staphylococcus aureus; assay: AUBKC (0 to 48 hrs) in methicillin-resistant Staphylococcus aureus 33921 infected in in vitro pharmacokinetic model at 1500 mg, iv every 8 hrs using 10^6 CFU/ml inoculum; type: functional; in short: as §4
[24] = tested on: Staphylococcus aureus; assay: Antibacterial activity against methicillin-resistant Staphylococcus aureus 33921 infected in in vitro pharmacokinetic model assessed as reduction in viable count at 750 mg, iv every 8 hrs measured after 12 hrs using 10^6 CFU/ml inoculum; type: functional; in short: as §2
[25] = tested on: Staphylococcus aureus; assay: Antibacterial activity against methicillin-sensitive Staphylococcus aureus 5956 infected in in vitro pharmacokinetic model assessed as time required to 99% killing at 1500 mg, iv every 8 hrs using 10^6 CFU/ml inoculum; type: functional
[26] = tested on: Staphylococcus aureus; assay: AUBKC (0 to 48 hrs) in methicillin-resistant Staphylococcus aureus 33827 infected in in vitro pharmacokinetic model at 750 mg, iv every 8 hrs using 10^8 CFU/ml inoculum; type: functional; in short: as §4

With `C[C@@H](O)[C@H]1C(=O)N2C(C(=O)O)=C(S[C@H]3C[C@@H](C(=O)N4CC[C@H](NC(=O)CNC(=N)N)C4)N(C)C3)[C@H](C)[C@H]12` [TOMOPENEM] the log10CFU/ml [1] was 4.2, the “fT>MIC” value [2] was 12.5% and the log10CFU/ml [3] was 3.6. For the same molecule, the Activity [4] was “inactive”, the log10CFU/ml [5] was 5.2 and the MIC [6] was 0.06 µg/mL (≈ 0.112 µM). The AUBC [7] was 12.5 log10CFU/ml.hr, the “fT>MIC” value [8] was 98% and the AUBC [9] was 27.6 log10CFU/ml.hr. For the same molecule, the log10CFU/ml [10] was 2.3, the “fT>MIC” value [11] was 98% and the AUBC [12] was 23.4 log10CFU/ml.hr. The MIC [13] was 0.5 µg/mL (≈ 0.93 µM), the “fT>MIC” value [14] was 21.5% and the Time [15] was 16 h. For the same molecule, the Time [16] was 24 h, the log10CFU/ml [17] was 4.2 and the log10CFU/ml [18] was 4. The log10CFU/ml [19] was 4.2, the Time [20] was 12 h and the log10CFU/ml [21] was <2. The log10CFU/ml [22] was 4.2, the AUBC [23] was 38.1 log10CFU/ml.hr and the log10CFU/ml [24] was 3.6. For the same molecule, the Time [25] was 5 h and the AUBC [26] was 87.9 log10CFU/ml.hr.
